Data as given in ChEMBL document CHEMBL5226362, “Screening for Cyclotides in Sri Lankan Medicinal Plants: Discovery, Characterization, and Bioactivity Screening of Cyclotides from Geophila repens” (J Nat Prod, 2023).
Converted amounts (≈) assume the structure as drawn. The source made the active and inactive calls. The rule behind the calls is not given here. Where a SMILES comes first, the peptide text is derived from it. Bridges are numbered along the chain shown (N, C = ends).

Legend:
Candida albicans = experiment: Antibacterial activity against Candida albicans ATCC 90028 assessed as inhibition of bacterial growth at 6 to 12 hrs by dilution method; type: functional; conditions: time 6-12 hrs
Summary of the method: (§1)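 Broth-free microdilution MIC assay. Microbes were grown overnight in 3% TSB at 37 °C, washed twice and resuspended in Tris buffer, then adjusted by A600 to 1 × 10⁶ cells/mL (about 50 000 cells/well). Cells were mixed 1:1 with 2-fold serial dilutions of peptide in Tris buffer (highest tested 32.5 μM) and held 5 h. Then 20% TSB was added and plates incubated 6–12 h at 37 °C, depending on organism. MIC was read as the lowest concentration giving 100% growth inhibition. Run in triplicate.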

Pseudomonas aeruginosa = experiment: Antibacterial activity against Pseudomonas aeruginosa ATCC 27853 assessed as inhibition of bacterial growth at 6 to 12 hrs by dilution method; type: functional; conditions: time 6-12 hrs; summary of the method: as §1
Staphylococcus aureus = experiment: Antibacterial activity against Staphylococcus aureus ATCC 29213 assessed as inhibition of bacterial growth at 6 to 12 hrs by dilution method; type: functional; conditions: time 6-12 hrs; summary of the method: as §1
U-937 [1] = experiment: Cytotoxicity against human U-937 cells assessed as cell survival at 20 uM incubated for 72 hrs by FMCA assay; type: functional, cell-based
Summary of the method: (§2)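 FMCA with U937 human lymphoma cells, about 20 000 cells/well, exposed to 2-fold peptide dilutions for 72 h at 37 °C in 5% CO₂. Cells were washed with PBS and given FDA in Q2 buffer (NaCl/HEPES, pH 7.4) for 40 min at 37 °C. Fluorescence was read at ex 485/em 538 nm. Viability was expressed as % of control after blank subtraction; IC50 came from a variable-slope sigmoidal fit against log concentration.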

Cell membrane = experiment: Induction of bacterial inner membrane permeabilization in Escherichia coli assessed as carboxyfluorescein leakage measured for 45 mins by fluorescence based microplate reader assay; type: subcellular
Summary of the method: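 Liposomes were made from E. coli polar lipid extract loaded with 100 mM carboxyfluorescein in 10 mM Tris, pH 7.4, extruded through 100 nm membranes and gel-filtered. They were added at 10 μM final lipid to 2-fold peptide dilutions in Tris at 37 °C, with no cumulative additions. Dequenching was monitored for 45 min and normalized to 0.16% Triton X-100 after baseline subtraction. Values are the mean ± SD of triplicates; EC50 came from a variable-slope sigmoidal fit against log concentration.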

U-937 [2] = experiment: Cytotoxicity against human U-937 cells assessed as inhibition of cell growth incubated for 72 hrs by FMCA assay; type: functional, cell-based; conditions: U-937, 72 h
Summary of the method: as §2, with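 “°C.” for “°C. Fluorescence was read at ex 485/em 538 nm.”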

Row | MIC (Candida albicans) [µM] | MIC (Pseudomonas aeruginosa) [µM] | MIC (Staphylococcus aureus) [µM] | EC50 (Cell membrane) [µM] | SMILES | Activity (U-937 [1]) | IC50 (U-937 [2]) [µM]
1 | > 10 | > 10 | > 10 | 0.14 | CC[C@H](C)[C@@H]1NC(=O)CNC(=O)[C@H](CC(N)=O)NC(=O)[C@H]([C@@H](C)CC)NC(=O)[C@H](Cc2ccc(O)cc2)NC(=O)[C@@H]2CSSC[C@H]3NC(=O)CNC(=O)[C@H](Cc4ccccc4)NC(=O)[C@H](Cc4ccc(O)cc4)NC(=O)[C@H](C)NC(=O)[C@@H]4CSSC[C@H](NC(=O)[C@H](CO)NC(=O)[C@H](CSSC[C@H](NC(=O)[C@H](C)NC1=O)C(=O)NCC(=O)N[C@@H](CCC(=O)O)C(=O)N[C@@H](CO)C(=O)N4)NC(=O)CNC(=O)[C@@H]1CCCN1C(=O)[C@H]([C@@H](C)CC)NC(=O)[C@H](Cc1c[nH]c4ccccc14)NC3=O)C(=O)N[C@@H](CCCCN)C(=O)N[C@@H](CC(=O)O)C(=O)N[C@@H](CCCCN)C(=O)N[C@@H](C(C)C)C(=O)N2 | Active | –
2 | > 10 | > 10 | > 10 | 0.16 | CC[C@H](C)[C@@H]1NC(=O)[C@H](Cc2ccccc2)NC(=O)[C@H](C(C)C)NC(=O)[C@@H]2CSSC[C@@H]3NC(=O)[C@H](CO)NC(=O)[C@H]4CSSC[C@H](NC(=O)[C@@H]5CCCN5C(=O)[C@H](C(C)C)NC(=O)CNC(=O)[C@H](CC(N)=O)NC(=O)[C@H](CC(N)=O)NC(=O)[C@H](Cc5ccc(O)cc5)NC(=O)[C@H](CSSC[C@H](NC(=O)[C@@H]5CCCN5C1=O)C(=O)N[C@@H](Cc1ccccc1)C(=O)N[C@@H]([C@@H](C)O)C(=O)N[C@@H]([C@@H](C)O)C(=O)N[C@@H](C(C)C)C(=O)N[C@@H](C(C)C)C(=O)NCC(=O)N4)NC(=O)[C@H](C(C)C)NC(=O)[C@H](CCCCN)NC(=O)[C@H](CC(=O)O)NC(=O)[C@H](CCCCN)NC3=O)C(=O)NCC(=O)N[C@@H](CCC(=O)O)C(=O)N[C@@H](CO)C(=O)N2 | Active | –
3 | > 10 | > 10 | > 10 | 0.16 | CC[C@H](C)[C@@H]1NC(=O)[C@H](C(C)C)NC(=O)[C@H]([C@@H](C)O)NC(=O)[C@H]([C@@H](C)O)NC(=O)[C@H]([C@@H](C)CC)NC(=O)[C@H]2CSSC[C@@H]3NC(=O)[C@H](C(C)C)NC(=O)[C@H](CCCCN)NC(=O)[C@H](CC(=O)O)NC(=O)[C@H](CCCCN)NC(=O)[C@@H]4CSSC[C@H](NC(=O)[C@H](CO)NC(=O)[C@H](CCC(=O)O)NC(=O)CNC(=O)[C@H](CSSC[C@@H](NC(=O)CNC1=O)C(=O)N[C@@H](CO)C(=O)N4)NC(=O)[C@@H]1CCCN1C(=O)[C@H](C(C)C)NC(=O)CNC(=O)[C@H](CC(N)=O)NC(=O)[C@H]([C@@H](C)O)NC(=O)[C@H](Cc1ccc(O)cc1)NC3=O)C(=O)N[C@@H](C(C)C)C(=O)N[C@@H](Cc1ccccc1)C(=O)N[C@@H]([C@@H](C)CC)C(=O)N1CCC[C@H]1C(=O)N2 | Active | –
4 | > 10 | 10 (≈ 31.4 µg/mL) | > 10 | – | CC[C@H](C)[C@@H]1NC(=O)[C@H](C)NC(=O)[C@H](CO)NC(=O)[C@H](CO)NC(=O)[C@H]([C@@H](C)CC)NC(=O)[C@@H]2CSSC[C@@H]3NC(=O)[C@H](C(C)C)NC(=O)[C@H](CCCCN)NC(=O)[C@H](CO)NC(=O)[C@H](CCCCN)NC(=O)[C@@H]4CSSC[C@H](NC(=O)[C@H](CO)NC(=O)[C@H](CCC(=O)O)NC(=O)CNC(=O)[C@H](CSSC[C@H](NC(=O)CNC1=O)C(=O)N[C@@H](CO)C(=O)N4)NC(=O)[C@@H]1CCCN1C(=O)[C@H]([C@@H](C)CC)NC(=O)CNC(=O)[C@H](CC(N)=O)NC(=O)[C@H](CCCNC(=N)N)NC(=O)[C@H](Cc1ccc(O)cc1)NC3=O)C(=O)N[C@@H](C(C)C)C(=O)N[C@@H](Cc1c[nH]c3ccccc13)C(=O)N[C@@H]([C@@H](C)CC)C(=O)N1CCC[C@H]1C(=O)N2 (cyclo(AIGCSCKSKVCYRNGIPCGESCVWIPCISS); disulfide 4-18, 6-22, 11-27) | – | 0.26
